# Screens deposited in PubChem by several laboratories.
# p97 inhibitor – blocks human p97 ATPase activity | AID 1481 | inhibition, % at 8 µM | P55072 | recombinant p97 ATPase, Kinase-Glo ATP luminescence, 3 h | 0.42% of 220,000 active; in the data active = inhibition above about 15%;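 also: 0% = DMSO vehicle and 100% = wells lacking enzyme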
# Tb MetRS inh – Trypanosoma brucei MetRS inhibition; purified T. brucei MetRS, ATP depletion, Kinase-Glo luminescence; inhibition, % at 11.9 µM; 0.4% of 360,000 active; AID 624268;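 active = inhibition above a per-plate cutoff of the control wells' mean inhibition plus 3 SD, cut at about 5.5% in these data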;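 also: 0% = DMSO wells median and 100% = median of wells with control inhibitor compound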
#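 Test system – parasite MetRS enzyme · Reagent – substrates ATP, L-methionine and bulk Escherichia coli tRNA · Doses – 11.9 µM compound single dose, 0.9% DMSO · Times – 15 min enzyme-compound preincubation, 2 h reaction, 10 min detection, 25 °C · Signal – Kinase-Glo luminescence, ATP depletion format · Controls – DMSO-only wells as low control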
# UBC9 SUMO inh – SUMOylation inhibition; HTRF SUMOylation assay, SAE1/SAE2 + UBC9, in vitro; inhibition, % at 35 µM; 0.36% of 290,000 active; AID 2006; in the data active = inhibition above about 50%, passing the limit was not always enough
# NCF1 inh – blocks human p47phox regulatory protein of NADPH oxidases; inhibition, % at 24.7 µM; AID 1274; p47phox/p22phox peptide binding, fluorescence polarization, 2 h; P14598; 0.53% of 220,000 active;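 also: 0% = p47phox with labelled peptide and 100% = labelled peptide alone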
# Target sequence (P14598 whole entry, looked up): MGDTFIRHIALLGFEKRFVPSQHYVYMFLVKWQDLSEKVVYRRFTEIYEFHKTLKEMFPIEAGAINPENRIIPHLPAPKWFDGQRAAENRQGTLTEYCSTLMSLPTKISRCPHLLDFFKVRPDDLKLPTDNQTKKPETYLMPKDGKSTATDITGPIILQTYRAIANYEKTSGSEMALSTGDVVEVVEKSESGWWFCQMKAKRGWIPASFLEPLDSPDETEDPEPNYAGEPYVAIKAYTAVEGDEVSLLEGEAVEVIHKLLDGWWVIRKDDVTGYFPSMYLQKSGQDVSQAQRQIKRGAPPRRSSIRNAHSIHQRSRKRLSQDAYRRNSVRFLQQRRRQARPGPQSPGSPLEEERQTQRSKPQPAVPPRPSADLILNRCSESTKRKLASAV
# 14-3-3 Bad inh – disrupts binding of bovine 14-3-3 zeta to phospho-Bad peptide | P63103 | TR-FRET 14-3-3zeta/Dy647-pBad peptide displacement, 1 h | inhibition, % at 21.7 µM | 0.71% of 220,000 active;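 active = inhibition above about 70%, limit read from the data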;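 also: 0% = full 14-3-3 plus peptide FRET controls and 100% = background without 14-3-3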
# eIF4E-4G inh – blocks eIF4E binding to eIF4G; P63073+Q04637; TR-FRET eIF4E-eIF4GI(517-606) binding, 2 h; inhibition, % at 21.7 µM; 0.37% of 220,000 active;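 also: 0% = full FRET control wells and 100% = background wells lacking eIF4GI fragment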
# Numbers without * were called inactive; . = no result shown; + = active, no number; [ ] = another dose, or the depositor's remark. Compounds with a hit are over-represented: about 1.6% of the library has one in this group of screens.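 The calls were made as follows, unless noted: active = inhibition above about 30% (limit read from the data); inactive = the rest.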
SMILES,p97 inhibitor,Tb MetRS inh,UBC9 SUMO inh,NCF1 inh,14-3-3 Bad inh,eIF4E-4G inh
Cc1csc(SCC(=O)Nc2cccc3nsnc23)n1,-4.6,-1.4,9.4,143.6*,-1.9,-2.7
O=C(CCC1CCCC1)N1CCC(N2CCN(c3ccccc3)CC2)CC1,-5.9,0.2,4.8,-0.6,38.6,-8.4
CCn1c(CSc2nccn2C)nc2cc(C(=O)O)ccc21,4.7,-0.2,16.9,-5.0,71.9*,6.6
COC(=O)c1ccc(COc2ccc3c(C)c(C)c(=O)oc3c2C)o1,-3.0,.,7.4,72.2*,19.6,3.2
c1csc(-c2nn3c(Cn4nnc5ccccc54)nnc3s2)c1,2.2,-0.3,-0.2,3.0,2.4,-0.8
CC(C)c1ccccc1NC(=O)Nc1nnc([C@H]2C[C@H](O)[C@@H](CO)O2)s1,.,0.6,.,.,.,.
CC(C)OC(=O)CSc1nnc(-c2ccc(Cl)cc2)n1N,3.5,-0.2,10.7,4.4,13.2,-6.2
CCOc1ccccc1NC(=O)NNC(=O)CCc1ccc(OC)cc1,.,-0.5,2.9,.,.,.
COc1ccccc1C(=O)N1CCC(N2CCN(c3ccccc3)CC2)CC1,0.2,0.2,-20.4,1.6,47.9,5.7
Nc1ccc(NC(=O)c2ccco2)c(Cl)c1,1.1,0.1,9.4,-4.8,-8.5,3.0
Cc1cc(OCC(=O)O)c2cccc(C)c2n1,-2.1,-0.1,9.7,2.1,77.2*,10.3
O=C1CC(Cc2ccccc2)C(=O)N1CCCn1ccnc1 (centres undefined),6.7,.,27.9,-11.9,75.5*,5.0
O=C(NCc1ccccc1)C1CCCN1S(=O)(=O)c1cccc2cccnc12 (centres undefined),-4.9,-0.2,-8.0,47.0*,-1.2,-2.7
O=C(NCc1ccccc1)C(C1CC1)n1c(CSCCOc2ccccc2)nc2ccccc21 (centres undefined),.,-0.1,.,.,.,.
CCOC(=O)NNc1ccc2nonc2c1[N+](=O)[O-],20.9*,.,77.2*,16.5,43.6,13.8
CCn1cc(C(=O)O)c(=O)c2cc(F)c(N/N=C/c3ccccc3[N+](=O)[O-])cc21,-5.5,-1.1,-9.2,-19.5,19.3,3.9
Cc1cccc(NC(=O)COC(=O)c2ccccn2)c1,.,0.3,11.9,.,.,.
O=C1Nc2ccccc2/C1=N/N=C/c1ccc(-c2ccc([N+](=O)[O-])cc2)o1,5.6,-1.1,24.0,51.4*,95.0*,15.2
CCCCn1nnnc1C1(C)CCC(=O)N1Cc1ccc(C)cc1 (centres undefined),.,-1.0,.,.,.,.
CCOC(=O)CC1(C)Oc2cc(Cl)ccc2N1S(=O)(=O)c1ccc(C)cc1 (centres undefined),.,-0.7,.,.,.,.
CN1CCN(CC(C)(C)NS(=O)(=O)c2ccccc2)CC1,.,-0.5,.,.,.,.
COc1cccc2c1NC(C(=O)O)C1CC=CC21 (centres undefined),6.8,-0.5,95.2*,-3.6,42.5,48.3*[fluorescence artefact?]
O=C1c2ccccc2C(=O)c2c(NCCCN(CCO)CCO)cccc21,-1.0,-1.4,-15.5,37.3*,-27.5,2.8
COc1ccc(CNC(=O)c2cc3c(=O)n4ccccc4nc3n(Cc3ccco3)c2=N)cc1,34.9*,.,.,.,.,.
Cc1cccc(NC(=S)N(C)C)c1C,4.7,0.2,9.6,-17.4,-4.8,-8.4
SMILES,p97 inhibitor,Tb MetRS inh,UBC9 SUMO inh,NCF1 inh,14-3-3 Bad inh,eIF4E-4G inh
CCOC(=O)C1CCN(c2ncnc3c2oc2ccccc23)CC1,-2.2,0.3,11.6,-6.0,-5.8,-0.3
CC(=O)Nc1ccc2nc(NC(=O)COc3ccccc3C)sc2c1,2.6,-0.4,-14.0,-12.8,0.5,-3.5
O=[N+]([O-])c1cccc(C=Nc2cccc3ccccc23)c1O,.,0.4,51.1*,.,.,.
COc1cc(/C=N/NC(=O)c2cc(C)oc2C)ccc1O,0.2,-0.7,0.2,36.9*,-20.9,0.2
O=C(CN1CCCCCC1)Nc1ccc(F)c(F)c1,-1.5,0.1,21.7,-17.4,71.6*,3.0
CC(=O)c1cccc(NC(=O)C(C)OC(=O)CCc2nc3ccccc3c(=O)[nH]2)c1 (centres undefined),.,0.9,.,.,.,.
CCn1c(SCC(=O)N/N=C/C=C/c2ccco2)nnc1-c1ccc(OC)cc1,1.6,-0.8,19.0,-0.2,80.1*[fluorescence artefact?],21.7
